Screens deposited in PubChem by several laboratories.
WT yeast gro inh: growth inhibition of WT yeast, mitochondrial fusion screen; mitochondrial fusion phenotypic screen, WT strain; inhibition, % at 10 µM; hit rate 2.1% among 190,000; in the data active = inhibition above about 58%; tested in S. cerevisiae
Diaphorase act: activates diaphorase or chemically reduces, flagging diaphorase assay artifacts. activation factor at 20 µM. AID 1229. Diaphorase/resazurin coupled assay, resorufin fluorescence, 16 min; active compounds read high; 1 = vehicle wells, 0 = NADH-free wells. hit rate 0.005% among 190,000;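 active = diaphorase activity raised at least twofold by the compound at 20 µM; inactive = activation factor below 2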
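Measured by – red resorufin fluorescence at 544/590 nm excitation/emission · Test system – Clostridium kluyveri diaphorase, purified enzyme · Incubation – reaction time 16 min, room temperature · Buffer or medium – 50 mM HEPES pH 7.4 with 4.542 mM MgCl2, 0.005% Tween 20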
L major viab: Leishmania major promastigote growth inhibition | Leishmania major promastigotes, resazurin fluorescence viability | inhibition, % at 10 µM | hit rate 9% among 200,000 | AID 1063;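 also: promastigotes grown with compound for 44 hours at 28 °C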
Diaph inh CS: diaphorase inhibition or chemical oxidation counter-screen; diaphorase resazurin-to-resorufin fluorescence, NADH, 16 min; bacterial (C. kluyveri) enzyme, not human; inhibition, % at 20 µM; hit rate 0.69% among 190,000; AID 1217;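 active = primary screen inhibition at 20 µM above a set limit, cut at about 50% in these data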;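 also: plate controls were DMSO with full reaction for no effect and wells lacking NADH for full effect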
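Benchmarks: positive control wells lacking NADH, neutral wells with DMSO only. System: bacterial diaphorase enzyme (C. kluyveri). Input: 0.14 U/mL diaphorase, enzyme working solution. Detection: resorufin fluorescence, excitation 544 nm, emission 590 nm. Times: 16-min room-temperature incubation before reading.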
G6PDH counter: L. mesenteroides G6PDH inhibition counter-screen. Purified L. mesenteroides G6PDH, diaphorase/resazurin coupled fluorescence, 45 min. inhibition, % at 5 µM. hit rate 0.12% among 200,000
An asterisk follows results filed as active; . = no result shown. Hits are enriched below; roughly 11% of the tested compounds scored in any of these assays. Rule as the data show it, unless noted: active = inhibition above about 50%; inactive = the rest.

SMILES	WT yeast gro inh	Diaphorase act	L major viab	Diaph inh CS	G6PDH counter
CCOC(=O)c1cc2c(=O)n3cccc(C)c3nc2n(C)c1=N	-7	1	98*	1	1
COc1cccc(/C=N/Nc2nc3ccccc3n3cnnc23)c1	2	0.9	43	9	-14
Cc1ccc(C)c(NC(=S)c2ccc3ccccc3n2)c1	48	0.9	-2	12	5
c1ccc(-c2ccc(-c3cnc4n3CCCCC4)cc2)cc1	57	1	99*	5	3
COc1ccc(-c2n(Cc3ccccc3)c3ccccc3[n+]2Cc2ccccc2)cc1	27	1.4	100*	-35	13
O=S(=O)(c1ccc(-c2nnc(SCc3nnc(-c4ccccc4)o3)o2)cc1)N1CCCC1	-14	0.9	100*	6	-4
COc1ccc(/C=C/C(=O)c2ccc(C)c([N+](=O)[O-])c2)cc1O	8	0.7	100*	32	-5
Cc1ccc(C2CC(=O)NC(SCC(N)=O)=C2C#N)s1 (centres undefined)	-2	1	-1	5	10
O=C(c1cnn(-c2ccccc2)c1-n1cccc1)N1CCN(C2CCCCC2)CC1	12	0.9	75*	5	3
COC(=O)C(NC(=O)COc1ccccc1)(Nc1nc2c(s1)CCCC2)C(F)(F)F (centres undefined)	27	0.8	65*	22	10
Cc1cccc2cc(CN(Cc3nnnn3Cc3ccco3)C3CCCC3)c3nnnn3c12	21	0.7	59*	26	-40
CCCn1c(SCC(=O)NC)nnc1C(C)C	18	0.9	-3	14	4
O=c1c2cn[nH]c2[nH]c(=S)n1-c1cccc2ccccc12	-13	0.6	-3	43	8
Cc1cc(C)c(CSc2ncc(-c3ccc([N+](=O)[O-])cc3)[nH]2)c(C)c1	24	0.9	97*	12	19
CCN(CCO)C1CC(=O)N(c2ccccc2C)C1=O (centres undefined)	7	1	60*	2	-4
CC1(C)CC(=O)C2=C(C1)OC(N)=C(C#N)C2c1cn(-c2ccccc2)nc1-c1ccccc1 (centres undefined)	-14	0.7	90*	29	-6
Cc1ccc(-n2c(SCC(=O)N/N=C/c3c(C)nn(-c4ccccc4)c3C)nc3ccccc3c2=O)cc1	4	0.8	12	21	-5
COc1ccc2c(c1)C=C(CN1CCN(C(C)C)C(CCO)C1)CO2 (centres undefined)	9	0.9	3	9	3
COc1ccccc1NS(=O)(=O)c1cc(C(=O)NCCN2CCOCC2)ccc1Cl	12	0.8	3	16	5
COc1cccc(C(=O)N2CCC(N3CC(C)OC(C)C3)CC2)c1 (centres undefined)	-3	0.8	73*	22	10
C=CCOc1nc(N(C)C)nc(N(C)C)n1	0	0.8	-3	21	6
CS(=O)(=O)N1CCCC(C(=O)Nc2ccc3c(c2)OCCO3)C1 (centres undefined)	-21	0.9	-8	8	-2
CCCCCCCCCc1nc2sc3c(c2c(=O)n1NC(=O)c1ccccc1[N+](=O)[O-])CC(C)(C)OC3	71*	0.8	34	20	-7
Cc1c(Cl)cccc1N=Cc1ccc([N+](=O)[O-])s1	26	1	101*	4	4
C=CCOCCN(C)C1=NS(=O)(=O)c2cc([N+](=O)[O-])ccc21	3	0.9	100*	14	4
SMILES	WT yeast gro inh	Diaphorase act	L major viab	Diaph inh CS	G6PDH counter
CCCCC(O)(CCN1CCOCC1)c1ccc(Cl)cc1 (centres undefined)	-1	0.9	76*	13	16
CC1=NN(c2ccccc2)C(=O)/C1=C\c1ccc(Br)s1	11	1	54*	0	-9
Cc1ccc(-n2nc(C)c(NC(=O)CCl)c2C)cc1C	-2	0.9	56*	12	-11
NS(=O)(=O)c1ccc(CCNC(=O)c2ccc3ccccc3n2)cc1	-8	0.9	-4	7	-1
CN(C)S(=O)(=O)c1cccc(-c2cn3ccccc3n2)c1	.	1.1	6	-7	-4
CCCOc1ccc(NC(=O)C2CC(=O)N(C)C(=Nc3cccc(OC)c3)S2)cc1 (centres undefined)	-13	0.8	-4	22	17
CC1CCc2nc3sc4c(c3c(N)c2C1)CCCC4 (centres undefined)	28	0.9	92*	14	10
COc1ccc(CCC(=O)N(C)CC(=O)Nc2cc(C)ccc2C)cc1	-9	1	-1	4	8
